Reference: ChEMBL document CHEMBL2311272, “Design of a new fluorescent probe: pyrrole/imidazole hairpin polyamides with pyrene conjugation at their γ-turn” (Bioorg Med Chem, 2013)

Columns and labels:
[1] = Binding affinity to 5'-biotin-labeled GCTAGTC-CAGGCTTTTGCCTGGACTAGC-3' DNA (unknown origin) by surface plasmon resonance assay
How it was run: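 Biacore SPR at 25 °C. Biotinylated hairpin DNA is captured on a streptavidin SA chip. Polyamides are diluted from 4 mM DMSO stocks into HBS-EP (10 mM HEPES […], 0.15 M NaCl, 3 mM EDTA, 0.005% P20) with 0.1% DMSO, which is also the running buffer. Samples are injected at 5 μL/min over 6.25 nM–4 μM. Regeneration uses running buffer or 10 mM glycine-HCl, pH 1.5. KD is obtained by model fitting.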

[2] = Binding affinity to 5'-CCGAGTCCATACG-3' DNA (unknown origin) assessed as increase in fluorescence intensity at 200 nM by florescence assay relative to control
How it was run: (§1)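 Steady-state fluorescence of 200 nM pyrene conjugates mixed with target oligonucleotide duplex in 5 mM Na phosphate buffer, pH 7.0, 1% v/v DMF. Excitation at 345 nm, emission read at 386 nm. Measured at room temperature without oxygen removal. Intensity is compared with that of the conjugate alone.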

[3] = Binding affinity to 5'-CGTATGGACTCGG-3' DNA (unknown origin) assessed as increase in fluorescence intensity at 200 nM by florescence assay relative to control; how it was run: as §1

Kd [1] | fold change (FC) [2] | fold change (FC) [3] | SMILES
> 10 µM | 3 | 3 | CN(C)CCCNC(=O)CCNC(=O)c1cc(NC(=O)c2cc(NC(=O)c3cc(NC(=O)c4nc(NC(=O)CCCNC(=O)c5cc(NC(=O)c6cc(NC(=O)c7nc(NC(=O)c8nc(NC(=O)CCNC(=O)CCNC(=O)CCCc9ccc%10ccc%11cccc%12ccc9c%10c%11%12)cn8C)cn7C)cn6C)cn5C)cn4C)cn3C)cn2C)cn1C
1.74 µM | 7 | 7 | CC(=O)Nc1cn(C)c(C(=O)Nc2cn(C)c(C(=O)Nc3cc(C(=O)Nc4cc(C(=O)NCC[C@@H](NC(=O)CCCc5ccc6ccc7cccc8ccc5c6c78)C(=O)Nc5cn(C)c(C(=O)Nc6cc(C(=O)Nc7cc(C(=O)Nc8cc(C(=O)NCCC(=O)NCCCN(C)C)n(C)c8)n(C)c7)n(C)c6)n5)n(C)c4)n(C)c3)n2)n1
0.0173 µM | 4 | 4 | CC(=O)Nc1cn(C)c(C(=O)Nc2cn(C)c(C(=O)Nc3cc(C(=O)Nc4cc(C(=O)NCC[C@@H](NC(=O)CCNC(=O)CCCc5ccc6ccc7cccc8ccc5c6c78)C(=O)Nc5cn(C)c(C(=O)Nc6cc(C(=O)Nc7cc(C(=O)Nc8cc(C(=O)NCCC(=O)NCCCN(C)C)n(C)c8)n(C)c7)n(C)c6)n5)n(C)c4)n(C)c3)n2)n1
> 10 µM | 3 | 3 | CN(C)CCCNC(=O)CCNC(=O)c1cc(NC(=O)c2cc(NC(=O)c3cc(NC(=O)c4nc(NC(=O)CCCNC(=O)c5cc(NC(=O)c6cc(NC(=O)c7nc(NC(=O)c8nc(NC(=O)CCNC(=O)CCCc9ccc%10ccc%11cccc%12ccc9c%10c%11%12)cn8C)cn7C)cn6C)cn5C)cn4C)cn3C)cn2C)cn1C
